The sample as a whole holds a higher share of hits than the screen did.
697 NFkB inh – lowers PMA/ionomycin-induced NF-kB signal in 697 B cells | 697 B-cell NF-kB luciferase reporter, 16 h | inhibition, % at 4 µM | hit rate 0.33% among 330,000 | AID 435022; in the data active means inhibition above about 35%
CHOP inh – CHOP inhibition in unfolded protein response; CHO-K1 CHOP-promoter luciferase, tunicamycin-induced, 15-18 h; inhibition, % at 10 µM; hit rate 3.8% among 220,000;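 active means compounds that reduced the stress-induced luciferase reporter signal by more than about 70% of percent inhibition, limit read from the data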;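 further: 0% = tunicamycin plus vehicle and 100% = wells without tunicamycin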
XBP1 UPR activ – adaptive UPR (XBP1) activation; AID 463104; hit rate 0.33% among 330,000; CHO-XBP1 luciferase reporter, IRE1-XBP1 UPR activation, luminescence; percent of tunicamycin response, DMSO as zero; activation, % at 20 µM;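 active means versus positive control, 20 µM dose yields 30% or more activation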;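 further: 100% = tunicamycin at 10 µg/mL and 0% = DMSO only wells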
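Material: CHO-XBP1 cells stably carrying IRE1-XBP1-driven luciferase reporter | Medium: F12 with 10% serum | Compound dosing: 20 µM single concentration, DMSO 1% | Incubation: Overnight seeding at 37 °C, 6 h compound treatment at 37 °C | Detection: Steady-Glo luminescence read | Read-out basis: % activation of reporter signal versus tunicamycin and DMSO controls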
Jurkat NFkB inh – inhibitors of the PMA/ionomycin-induced NF-kB reporter in Jurkat cells; PMA/ionomycin-induced NF-kB luciferase reporter, luminescence; inhibition, % at 4 µM; hit rate 0.53% among 330,000; AID 435003; in the data active means inhibition above about 50%
UPR CHOP act – activators of apoptotic arm of unfolded protein response (CHOP); CHO-CHOP luciferase reporter, UPR activation, luminescence; percent of tunicamycin response over DMSO baseline; activation, % at 10 µM; hit rate 0.34% among 330,000;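 active means at 10 µM dose, activation of 40% or more, normalized to positive control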;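 further: 100% = tunicamycin at 10 µg/mL and 0% = DMSO alone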
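Dosing – one dose, 10 µM in 0.5% DMSO · System – CHO-CHOP cells, stable luciferase reporter of PERK-eIF2a-CHOP signalling · Input – 500 cells/well · Control set – tunicamycin 10 µg/mL final as positive, DMSO-only wells as negative · Timing – 6 h compound treatment, 37 °C · Measure – % activation vs tunicamycin · Technique – luminescence read with Steady-Glo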
Jurkat NFkB conf – inhibitors of the PMA/ionomycin-induced NF-kB reporter in Jurkat cells, retest; Jurkat NF-kB luciferase, 16 h; inhibition, % at 4 µM; shares compounds with Jurkat NFkB inh; hit rate 27% among 2,700;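 active means inhibition reaching about 45% at 4 µM in either replicate, limit read from the data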;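 further: plate controls were PMA/ionomycin stimulated DMSO wells for no effect and unstimulated DMSO wells for full effect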
697 NFkB conf – lowers PMA/ionomycin-induced NF-kB signal in 697 B cells. shares compounds with 697 NFkB inh. 697 B-cell NF-kB luciferase, 16 h. inhibition, % at 4 µM. hit rate 35% among 2,000. AID 449746; in the data active means inhibition mostly above about 28%, no sharp cut-off; inactive means mostly below about 22%
Numbers without * were called inactive; i = inactive; · = no result given.

SMILES	697 NFkB inh	CHOP inh	XBP1 UPR activ	Jurkat NFkB inh	UPR CHOP act	Jurkat NFkB conf	697 NFkB conf
CCCCn1c(N)c(C(=O)OCCOC)c2nc3ccccc3nc21	12	-9	1	7	0	·	·
Cc1cc(C)c2c(ccc3cccc[n+]32)c1	-10	·	-5	57*	-1	39	·
C=CCn1c(O)c(C(C)=Nc2ccc(N(CC)CC)cc2)c(=O)[nH]c1=O	-65	56	1	42	2	·	·
CC(=O)O[C@@]12CO[C@@H]1C[C@H](O)[C@@]1(C)C(=O)[C@H](O)C3=C(C)[C@@H](O)C[C@@](O)([C@@H](OC(=O)c4ccccc4)C12)C3(C)C (some centres not stated)	11	·	-3	31	1	·	·
COc1ccc(-c2cc(=Nc3ccccc3)c3cc(C)ccc3o2)cc1	-188	-18	-1	-155	3	-140	·
CC(=O)c1cn(Cc2ccccc2C#N)c2ccccc12	47*	52	-1	52*	1	55*	30*
COC(=O)[C@@]1(C#N)[C@@H]2C=CC(C(C)=O)=CN2[C@@H](C(N)=O)[C@@H]1c1ccc(F)cc1	-1	-10	3	-8	0	·	·
C[C@@H]1O[C@@H](O[C@@H]2C=C3CC[C@@H]4C(CC[C@]5(C)[C@@H](c6ccc(=O)oc6)CC[C@]45O)[C@@]3(C)CC2)[C@H](O)[C@H](O)[C@H]1O (some centres not stated)	90*	·	-4	100*	1	94*	99*
CN(C)c1ccc(/C=C/C=C/c2sc3ccccc3[n+]2C)cc1	-44	48	4	20	4	·	·
COc1ccc(CN2C(=O)NC(=O)/C(=C\c3cc(OC)c(OC)c(OC)c3)C2=O)cc1	-23	9	-2	-4	0	·	·
OC(c1ccccc1)(c1ccccc1)C1CN2CCC1CC2 (configuration not stated)	-15	2	0	-14	-1	·	·
CCCCCn1c(=O)c(C(=O)NCCc2ccccc2)c(O)c2ccccc21	5	·	-3	-2	2	·	·
CCCCn1c(=O)c(C(=O)Nc2ccccc2C)c(O)c2ccccc21	-15	·	-2	-18	1	·	·
CCc1c(C(=O)OC)ncc2[nH]c3cc(OC)c(OC)cc3c12	·	4	·	·	·	·	·
CCCCCn1c(N)c(C(=O)NCc2cccs2)c2nc3ccccc3nc21	-13	68	2	7	-3	·	·
CC[n+]1c(/C=C/C=C/c2ccc(N(C)C)cc2)sc2ccccc21	-35	64	22	70*	38	20	·
CCc1ccccc1NC(=O)CNC1CCCCC1	22	-4	2	-5	0	·	·
COC(=O)C(C)Oc1cc(C)cc2oc(=O)c3c(c12)CCC3 (configuration not stated)	36*	2	-1	14	2	·	55*
COc1cc2c(cc1OC)[C@@H]1C(=O)c3ccc4c(c3O[C@@H]1CO2)C[C@H](C(C)C)O4	71*	78*	-4	74*	8	78*	81*
COC(=O)C1=C(c2cccc(OCc3ccccc3)c2)C[C@@H]2CC[C@H]1N2C(=O)NCCN1CCOCC1	-1	·	0	-2	1	·	·
COC(=O)C1=C(c2ccc(F)cc2OCc2ccccc2)C[C@@H]2CC[C@H]1N2C(=O)N1CCCC1	18	·	-2	-7	1	·	·
CC(=O)OC(C)(C)/C=C/C(=O)C(C)(O)C1[C@H](O)C[C@@]2(C)C3CC=C4C(CC[C@@H](O)C4(C)C)[C@]3(CO)C(=O)C[C@]12C (some centres not stated)	-11	·	-2	81*	14	25	·
COc1cccc(OC)c1C1=NCC(=O)Nc2c1oc1ccc(Br)cc21	-45	·	18	56*	0	61*	·
Cc1cc(N=Nc2ccccc2C)ccc1N	-330	·	6	-72	5	·	-113
Nc1ccccc1C(=O)OCCc1ccccc1	-263	·	1	-178	3	-104	-250
SMILES	697 NFkB inh	CHOP inh	XBP1 UPR activ	Jurkat NFkB inh	UPR CHOP act	Jurkat NFkB conf	697 NFkB conf
COc1ccc(-n2cnc3cc(C(=O)N4CCC5(CC4)OCCO5)ccc32)cc1	-11	34	-1	50*	0	8	·
Cc1cccn2c(=O)c3cc(C(=O)N4CCC5(CC4)OCCO5)n(C)c3nc12	-26	15	10	53*	2	30	·
C[C@H]1CCC/C=C/[C@@H]2C[C@H](O)C[C@H]2[C@H](O)/C=C/C(=O)O1	66*	·	12	98*	115*	-15	81*
C[C@@H]1O[C@@H](O[C@H]2C[C@@H](O)[C@]3(CO)[C@H]4[C@H](O)C[C@]5(C)[C@@H](C6COC(=O)C6)CC[C@]5(O)[C@@H]4CC[C@]3(O)C2)[C@H](O)[C@H](O)[C@H]1O (some centres not stated)	-403	10	-2	96*	0	72*	-496
CN1CC[C@@]2(C)c3cc(O)ccc3N(C)C12 (some centres not stated)	·	9	·	·	·	·	·
Nc1ccncc1	-11	9	-7	-12	0	·	·
C/C=C(\C)C(=O)N[C@@H](c1ccccc1)[C@@H](O)C(=O)O[C@H]1C[C@@]2(O)[C@@H](OC(=O)c3ccccc3)C3[C@](C)(C(=O)[C@H](OC(C)=O)C(=C1C)C2(C)C)[C@@H](O)C[C@H]1OC[C@@]31OC(C)=O (some centres not stated)	-14	·	2	66*	0	71*	·
Cc1nc2cc(-c3cccc(F)c3)nn2c(C)c1CCC(=O)N1CCC2(CC1)OCCO2	36*	48	-1	18	-1	·	36*
CC(=O)OC1CC[C@]2(C#N)[C@H]3CC[C@]4(C)[C@H](C5C=CC(=O)O5)CCC4(O)C3CCC2(O)C1 (some centres not stated)	i	·	-2	10	0	·	-246
CC(=O)N(C)CC#CCN1CCCC(CO)C1 (configuration not stated)	10	·	3	8	-2	·	·
CC(C)c1ccc(N2C(=O)NC(=O)/C(=C\c3cnc(-c4ccccc4)nc3)C2=O)cc1	11	-49	1	-5	2	·	·
C[C@@H]1O[C@@H](O[C@@H]2C=C3CCC4C(CC[C@]5(C)[C@@H](c6ccc(=O)oc6)CC[C@]45O)[C@@]3(C)CC2)[C@H](O)[C@H](O)[C@H]1O (some centres not stated)	102*	·	-7	100*	-2	97*	99*
Cc1ccc(/C=C2\C(=O)NC(=S)N(c3ccc(F)cc3)C2=O)o1	-2	·	-3	-6	0	·	·
Nc1ncnc2c1ccn2[C@@H]1O[C@H](CO)[C@@H](O)[C@H]1O	75*	·	-6	86*	-4	85*	98*
CC(O)(CS(=O)(=O)c1ccccc1)C(=O)Nc1ccc(C(F)(F)F)cc1 (configuration not stated)	5	-6	-2	4	-2	·	·
CNC(=O)OCCc1n(C)cc[n+]1C	9	19	-1	5	2	·	·

Compound activity (PubChem BioAssay)
